Assay [1] has as its target Sigma non-opioid intracellular receptor 1 (Cavia porcellus, UniProt Q60492). Put plainly: Displacement of [3H]-(+)-pentazocine from Sigma1 receptor in guinea pig cortex membranes incubated for 120 mins by scintillation counting method. It counts as cell membranes, Membrane.
Assay [2] deals with Glutamate receptor ionotropic, NMDA 2B (Homo sapiens, UniProt Q05586+Q13224). The experiment in a line: Displacement of [3H]ifenprodil from human GluN2B expressed in mouse L(tk-) cell membranes co-expressing GluN1a incubated for 2 hrs by scintillation counting method. Further details: species or system L-M(TK-), Cell membrane.
Sequence of Glutamate receptor ionotropic, NMDA 2B (Q13224 whole entry, one chain of several): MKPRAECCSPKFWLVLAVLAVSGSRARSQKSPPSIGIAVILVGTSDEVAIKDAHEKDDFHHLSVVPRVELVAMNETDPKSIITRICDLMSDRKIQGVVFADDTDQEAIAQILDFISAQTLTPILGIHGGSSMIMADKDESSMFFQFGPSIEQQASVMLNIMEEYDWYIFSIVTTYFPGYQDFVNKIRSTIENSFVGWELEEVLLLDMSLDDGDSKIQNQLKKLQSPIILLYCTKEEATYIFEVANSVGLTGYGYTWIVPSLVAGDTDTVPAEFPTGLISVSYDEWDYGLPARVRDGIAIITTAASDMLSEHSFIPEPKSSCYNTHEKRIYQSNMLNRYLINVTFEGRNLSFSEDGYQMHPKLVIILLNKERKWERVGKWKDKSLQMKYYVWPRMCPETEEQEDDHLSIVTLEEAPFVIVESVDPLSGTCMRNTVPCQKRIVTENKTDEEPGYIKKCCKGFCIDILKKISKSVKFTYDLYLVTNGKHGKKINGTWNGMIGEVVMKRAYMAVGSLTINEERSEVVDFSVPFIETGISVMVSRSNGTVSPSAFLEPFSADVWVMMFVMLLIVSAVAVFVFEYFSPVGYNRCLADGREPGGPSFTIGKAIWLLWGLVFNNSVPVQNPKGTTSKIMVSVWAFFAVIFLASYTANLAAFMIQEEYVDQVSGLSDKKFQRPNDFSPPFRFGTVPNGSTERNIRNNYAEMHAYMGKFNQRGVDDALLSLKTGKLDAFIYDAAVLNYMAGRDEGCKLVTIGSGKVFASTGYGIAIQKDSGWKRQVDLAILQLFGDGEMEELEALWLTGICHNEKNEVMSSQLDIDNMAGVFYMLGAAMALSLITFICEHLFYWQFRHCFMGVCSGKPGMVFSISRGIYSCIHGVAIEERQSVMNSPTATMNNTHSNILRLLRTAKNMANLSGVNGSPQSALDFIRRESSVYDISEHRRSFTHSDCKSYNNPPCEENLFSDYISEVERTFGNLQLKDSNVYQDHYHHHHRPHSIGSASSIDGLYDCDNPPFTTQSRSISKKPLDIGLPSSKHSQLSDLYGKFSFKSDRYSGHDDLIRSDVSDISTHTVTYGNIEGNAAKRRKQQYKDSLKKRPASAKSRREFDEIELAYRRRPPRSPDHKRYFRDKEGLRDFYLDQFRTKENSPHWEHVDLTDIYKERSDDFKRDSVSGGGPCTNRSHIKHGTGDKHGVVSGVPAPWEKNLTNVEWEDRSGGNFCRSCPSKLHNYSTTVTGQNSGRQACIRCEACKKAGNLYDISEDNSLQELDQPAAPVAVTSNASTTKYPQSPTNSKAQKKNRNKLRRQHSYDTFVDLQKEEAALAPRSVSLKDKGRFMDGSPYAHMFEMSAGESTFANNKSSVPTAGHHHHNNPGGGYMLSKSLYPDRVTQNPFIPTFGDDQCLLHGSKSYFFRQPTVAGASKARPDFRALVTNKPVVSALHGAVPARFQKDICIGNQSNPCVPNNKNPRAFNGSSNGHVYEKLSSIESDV
For assay [3], the target named is T1, Sigma intracellular receptor 2 (Rattus norvegicus, UniProt Q5U3Y7).
T1 sequence (Q5U3Y7 whole entry): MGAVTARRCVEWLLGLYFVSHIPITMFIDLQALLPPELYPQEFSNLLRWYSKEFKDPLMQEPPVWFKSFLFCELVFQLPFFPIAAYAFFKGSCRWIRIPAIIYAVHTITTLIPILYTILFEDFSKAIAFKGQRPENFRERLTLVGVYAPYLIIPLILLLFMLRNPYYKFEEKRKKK
Put plainly: Displacement of [3H]DTG from sigma 2 receptor in rat liver membranes incubated for 120 mins by scintillation counting method. The assay is classed as cell membranes, Membrane.

Assay [4] addresses Glutamate receptor ionotropic, NMDA 2B (Rattus norvegicus) (UniProt Q00960). The experiment in a line: Negative allosteric inhibition of rat GluN2B expressed in Oocytes co-expressing GluN1a at 1 uM at -70 mV holding potential by two electrode voltage-clamp assay relative to control. The following applies: filed as negative allosteric modulator.
For assay [5] the target is unchanged. Put plainly: Negative allosteric inhibition of rat GluN2B expressed in Oocytes co-expressing GluN1a at 10 uM at -70 mV holding potential by two electrode voltage-clamp assay relative to control. The following applies: filed as negative allosteric modulator.
Assay [6] can be described thus: Cytoprotective activity against glutamate/glycine-induced cell death in mouse L-M(TK-) cells assessed as increase in cell viability incubated for 30 mins followed by glutamate/glycine stimulation and measured after 6 hrs by LDH assay. The assay is classed as functional, cell-based. The gist of the method: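 Mouse L(tk-) fibroblasts stably carrying dexamethasone-inducible GluN1a and GluN2B vectors (1:5 ratio). Cells preincubated with test compound in DMEM, at least in triplicate, 30 min at 37 °C. Then glutamate/glycine (each 20 µM, stock added) added and incubated 6 h at 37 °C. LDH released into the supernatant read at 485 nm after 45 min at 37 °C. Buffer in place of ligand gave total LDH. (S)-ketamine 4 × 10⁻⁵ mol/L was the positive control.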

Assay [7] in a line: Cytoprotective activity against glutamate/glycine-induced cell death in mouse L-M(TK-) cells assessed as increase in cell viability at 10 uM incubated for 30 mins followed by glutamate/glycine stimulation and measured after 6 hrs by LDH assay relative to control. It counts as functional. The following applies: time 6.5 hrs. The method, boiled down: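 Mouse L(tk-) fibroblasts stably carrying dexamethasone-inducible GluN1a and GluN2B vectors (1:5). Wells blocked with DMEM containing 1% BSA, then given test compound, at least triplicate, 30 min at 37 °C. Glutamate/glycine solution then added, 6 h at 37 °C. LDH in supernatant read with diaphorase/lactate/NAD+/iodonitrotetrazolium mix, 45 min at 37 °C, absorbance 485 nm. Buffer gave total LDH; (S)-ketamine 4 × 10^-5 mol/L was positive control.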

The target of assay [8] is Sigma intracellular receptor 2 (Homo sapiens, UniProt Q5BJF2). Put plainly: Binding affinity to Sigma 2 receptor (unknown origin).
Sequence of Sigma intracellular receptor 2 (Homo sapiens, UniProt Q5BJF2) (Q5BJF2 whole entry): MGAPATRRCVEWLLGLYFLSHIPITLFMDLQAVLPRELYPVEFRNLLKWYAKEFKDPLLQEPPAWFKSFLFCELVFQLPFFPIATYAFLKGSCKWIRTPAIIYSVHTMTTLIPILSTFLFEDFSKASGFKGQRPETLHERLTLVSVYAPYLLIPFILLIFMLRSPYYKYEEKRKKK

Results on 16 molecules are retold here after ChEMBL document CHEMBL4680195, “Negative allosteric modulators of the GluN2B NMDA receptor with phenylethylamine structure embedded in ring-expanded and ring-contracted scaffolds” (Eur J Med Chem, 2020).

Structures are written as SMILES. Where only a bound is given, the exact number is not on record here.

Sequence of Sigma non-opioid intracellular receptor 1 (Q60492 whole entry): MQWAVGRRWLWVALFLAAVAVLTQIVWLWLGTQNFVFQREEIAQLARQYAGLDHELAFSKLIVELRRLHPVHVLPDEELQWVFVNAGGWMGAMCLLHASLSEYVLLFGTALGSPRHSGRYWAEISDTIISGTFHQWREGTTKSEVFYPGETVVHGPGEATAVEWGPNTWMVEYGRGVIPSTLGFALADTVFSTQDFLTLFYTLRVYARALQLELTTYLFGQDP
Sequence of Glutamate receptor ionotropic, NMDA 2B (Rattus norvegicus) (Q00960 whole entry, looked up): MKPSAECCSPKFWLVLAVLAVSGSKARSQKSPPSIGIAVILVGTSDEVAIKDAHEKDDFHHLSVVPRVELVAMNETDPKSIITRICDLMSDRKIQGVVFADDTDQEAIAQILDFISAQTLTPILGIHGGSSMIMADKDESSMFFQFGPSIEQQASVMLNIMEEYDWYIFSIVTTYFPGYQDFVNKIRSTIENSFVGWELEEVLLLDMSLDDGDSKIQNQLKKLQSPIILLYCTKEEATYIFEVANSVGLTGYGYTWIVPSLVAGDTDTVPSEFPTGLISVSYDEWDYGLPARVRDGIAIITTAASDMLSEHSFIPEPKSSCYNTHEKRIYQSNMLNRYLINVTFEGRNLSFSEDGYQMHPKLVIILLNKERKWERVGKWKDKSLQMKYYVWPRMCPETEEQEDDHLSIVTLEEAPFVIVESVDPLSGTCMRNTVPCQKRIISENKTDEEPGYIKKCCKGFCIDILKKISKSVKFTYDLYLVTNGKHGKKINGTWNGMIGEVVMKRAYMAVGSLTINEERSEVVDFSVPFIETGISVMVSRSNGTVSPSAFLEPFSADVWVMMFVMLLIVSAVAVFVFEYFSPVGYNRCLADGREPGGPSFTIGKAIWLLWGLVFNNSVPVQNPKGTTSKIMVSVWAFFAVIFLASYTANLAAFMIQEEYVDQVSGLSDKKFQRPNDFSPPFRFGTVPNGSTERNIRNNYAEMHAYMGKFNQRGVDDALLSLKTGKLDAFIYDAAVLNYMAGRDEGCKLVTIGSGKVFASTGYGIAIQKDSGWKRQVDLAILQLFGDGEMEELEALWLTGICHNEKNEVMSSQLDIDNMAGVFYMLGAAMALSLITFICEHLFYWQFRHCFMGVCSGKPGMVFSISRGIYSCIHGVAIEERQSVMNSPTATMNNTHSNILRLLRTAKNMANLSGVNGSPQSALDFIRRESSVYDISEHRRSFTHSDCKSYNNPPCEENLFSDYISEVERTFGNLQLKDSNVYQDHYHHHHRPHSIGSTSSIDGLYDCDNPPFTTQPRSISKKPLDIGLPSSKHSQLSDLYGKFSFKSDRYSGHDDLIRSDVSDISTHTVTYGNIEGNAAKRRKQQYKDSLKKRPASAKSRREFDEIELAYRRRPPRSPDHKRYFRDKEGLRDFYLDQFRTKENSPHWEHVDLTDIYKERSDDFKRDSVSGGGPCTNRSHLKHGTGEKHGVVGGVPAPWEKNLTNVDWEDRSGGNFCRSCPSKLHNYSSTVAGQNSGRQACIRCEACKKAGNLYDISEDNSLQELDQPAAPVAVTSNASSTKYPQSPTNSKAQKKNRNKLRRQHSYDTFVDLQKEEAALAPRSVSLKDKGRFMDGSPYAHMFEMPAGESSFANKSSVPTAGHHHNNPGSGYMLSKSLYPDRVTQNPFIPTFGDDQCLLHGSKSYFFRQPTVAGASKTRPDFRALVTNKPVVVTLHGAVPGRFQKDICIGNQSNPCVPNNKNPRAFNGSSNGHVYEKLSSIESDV

Take `c1ccc(CCNC2CCc3ccccc3C2)cc1` (centres undefined): the results for the inhibition constant Ki in assay [1], in assay [2] and in assay [3] were 51 nM, 237 nM and 70 nM, respectively.
`c1ccc(C2CCN(C3CCc4ccccc4C3)CC2)cc1` (centres undefined): the Ki in assay [1] worked out at 1.9 nM; in assay [2], 8.4 nM; in assay [3], 2.9 nM.
In the case of `c1ccc(CCCCN2CCCc3ccccc3CC2)cc1`, the results for the inhibition in assay [4] and in assay [5] were 8% and 60%, respectively. Further, the Ki in assay [1] was 22 nM; in assay [2], 32 nM; in assay [3] it was 50 nM. In addition, the IC50 in assay [6] was 890 nM.
`c1ccc(C2CCN(C3Cc4ccccc4C3)CC2)cc1`: the values for the inhibitory constant (Ki) in assay [1], in assay [2] and in assay [3] were 44 nM, 4.5 nM and 25 nM, respectively.
As for `c1ccc(CCCN2CCCc3ccccc3CC2)cc1`, the Ki in assay [1] worked out at 17 nM; in assay [2] it was 36 nM; in assay [3], 178 nM. Further, the IC50 in assay [6] came to 7800 nM.
`c1ccc(CCCNC2Cc3ccccc3C2)cc1`: the Ki in assay [1] stood at 58 nM; in assay [2] it was 117 nM; in assay [3], 38 nM. Besides, the Activity in assay [7] is listed as 31%.
As to `CC(C(O)c1ccc(O)cc1)N1CCC(Cc2ccccc2)CC1` (centres undefined) [IFENPRODIL], the IC50 in assay [6] is 590 nM.
Turning to `c1ccc(CNC2CCc3ccccc3C2)cc1` (centres undefined), the Ki in assay [1] came out at 285 nM; in assay [2] it was 4000 nM; in assay [3] it was 65 nM.
For `c1ccc(CCCCNC2CCc3ccccc3C2)cc1` (centres undefined), the Ki in assay [1] amounted to 46 nM; in assay [2] it was 266 nM; in assay [3] it was 50 nM.
Regarding `c1ccc(CCCNC2CCc3ccccc3CC2)cc1`, in assay [7], the Activity is 29%.
With `c1ccc(CCNC2Cc3ccccc3C2)cc1`, the results for the Ki in assay [1], in assay [2] and in assay [3] were 168 nM, 455 nM and 694 nM, respectively.
Regarding `c1ccc(CC2CCN(C3Cc4ccccc4C3)CC2)cc1`, the Ki in assay [1] is 51 nM; in assay [2], 3.2 nM; in assay [3], 28 nM. In addition, in assay [7], the Activity is on record as 7%.
In assay [8], `Oc1ccc2c(c1)CCN(CCCCc1ccccc1)CC2O` (centres undefined) came in with an inhibition constant (Ki) above 10000 nM.
For `c1ccc(CC2CCN(C3CCc4ccccc4C3)CC2)cc1` (centres undefined), the figures for the Ki in assay [1], in assay [2] and in assay [3] were 6 nM, 8 nM and 2.1 nM, respectively.
For the molecule `c1ccc(CCCNC2CCc3ccccc3C2)cc1` (centres undefined), the inhibitory constant (Ki) in assay [1] amounted to 59 nM; in assay [2], 163 nM; in assay [3] it was 29 nM. Moreover, the Activity in assay [7] was found to be 30%.
Regarding `c1ccc(CCCCNC2Cc3ccccc3C2)cc1`, the Ki is 31 nM in assay [1], 66 nM in assay [2] and 150 nM in assay [3].
